Laboratory results from PubChem BioAssay AID651740 (Broad Institute, 2012).
Screen size: about 5,600 compounds; about 1,200 (21%) were called active. About 3% were inconclusive and are not listed. Only a sample is shown. A number with no mark means an inactive call.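 Rule for the calls: active = mean inhibition above about 95%, with at least 55% of replicates also reaching it (limit read from the data); inconclusive = meets just one of the two conditions; inactive = meets neither condition.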

Assay: Trypanosoma cruzi growth blockers in host fibroblasts – NIH3T3 host cells, beta-gal parasites, cherry-pick, set 2, confirmation (AID 651740);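 note: plate controls were neutral control median for no effect and positive control median for full effect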
Conditions: T. cruzi beta-gal in NIH3T3, GalScreen luminescence, 90 h; at 2.09 µM; active compounds read high
Method in brief: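 assay system = beta-gal T. cruzi in mouse NIH/3T3 fibroblasts | amount = 5,000 fibroblasts/well | medium = 2% FBS DMEM with PSG | reagent = T. cruzi trypomastigotes, 5000 per well | compound dosing = single point, 100 nL in DMSO | incubation = ≥90 h infection with compound, 60 min read delay | technique = GalScreen lysis and luminescent beta-gal signal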

SMILES	inhibition
C[C@H]1CN([C@@H](C)CO)C(=O)Cc2cc(NC(=O)Cc3cn(C)c4ccccc34)ccc2O[C@@H]1CN(C)Cc1ccc(C(F)(F)F)cc1	43.7%
CCCNC(=O)N(C)C[C@@H]1Oc2ncc(C#Cc3ccccc3F)cc2C(=O)N([C@@H](C)CO)C[C@H]1C	94.5%
C[C@H]1CN([C@@H](C)CO)C(=O)CCCn2cc(nn2)CO[C@H]1CN(C)C(=O)c1ccccc1	-12.4%
C[C@@H]1CN([C@H](C)CO)S(=O)(=O)c2ccc(C#CC3CCCC3)cc2O[C@@H]1CN(C)Cc1cccnc1	60.2%
O=C(c1cccc(F)c1)N1CC[C@@H]2[C@@H](CO)Nc3ccc(C#Cc4cccc(F)c4)cc3[C@@H]21	106% (active)
O=C(CN1CCOCC1)N1CCCCN2[C@H](CO)[C@H](c3ccc(-c4ccccc4)cc3)[C@@H]2C1	49.3%
CC(=O)NC[C@@H]1[C@@H](c2ccc(-c3ccccc3F)cc2)[C@@H](CO)N1C(=O)C1CC1	14.2%
C[C@@H]1CCCCO[C@@H](CN(C)CC2CC2)[C@H](C)CN([C@H](C)CO)C(=O)c2cc(NC(=O)C3CCCCC3)ccc2O1	89.3%
COc1ccccc1-c1ccc2c(c1)O[C@H](CN(C)S(=O)(=O)c1ccc(C)cc1)[C@@H](C)CN([C@H](C)CO)S2(=O)=O	91.3%
Cc1cccc(-c2ccc([C@H]3[C@@H](CO)N4CCCCN(Cc5cncnc5)C[C@H]34)cc2)c1	48.1%
C[C@@H]1CN([C@H](C)CO)C(=O)Cc2cc(NC(=O)c3ccncc3)ccc2O[C@H]1CN(C)Cc1ccc(-c2ccccc2)cc1	48.9%
C[C@@H]1CN([C@@H](C)CO)C(=O)c2cc(NC(=O)C3CCCCC3)ccc2O[C@@H](C)CCCCO[C@H]1CN(C)Cc1ccncc1	78%
CC(C)(O)C#Cc1ccc([C@@H]2[C@H](CO)N3CCCCN(C(=O)c4cccc(F)c4)C[C@@H]23)cc1	-0.041%
C[C@@H]1CCCCO[C@H](CN(C)S(=O)(=O)c2ccc(F)cc2)[C@H](C)CN([C@@H](C)CO)C(=O)c2cc(NS(=O)(=O)c3ccccc3)ccc2O1	47.8%
CCCNC(=O)N1[C@@H]2c3cccc(=O)n3C[C@H]1[C@H](CO)[C@H]2C(=O)NCC(F)(F)F	23.3%
C[C@H]1CN([C@@H](C)CO)S(=O)(=O)c2ccc(C3=CCCC3)cc2O[C@@H]1CN(C)Cc1ccccc1	68%
COc1ccc(S(=O)(=O)N2CCCCN3[C@H](C2)[C@H](c2ccc(C#CCC(C)C)cc2)[C@@H]3CO)cc1	109% (active)
C[C@@H]1CCCCO[C@@H](CN(C)Cc2ccc3c(c2)OCO3)[C@@H](C)CN([C@@H](C)CO)C(=O)c2cc(NC(=O)Nc3ccccc3)ccc2O1	84.4%
O=C(NCC1CCCCC1)[C@H]1[C@H](CO)[C@H]2Cn3c(cccc3=O)[C@H]2N1C(=O)CC1CC1	30.6%
C[C@@H]1CN([C@H](C)CO)S(=O)(=O)c2ccc(C#Cc3ccncc3)cc2O[C@@H]1CN(C)S(=O)(=O)c1ccc(F)cc1	22.2%
C[C@@H]1CN([C@@H](C)CO)C(=O)c2cc(NC(=O)Nc3cccc4ccccc34)ccc2O[C@H]1CN(C)Cc1ccc(Oc2ccccc2)cc1	106% (active)
C[C@H](CO)N1C[C@H](C)[C@H](CN(C)C(=O)Nc2ccc(C(F)(F)F)cc2)OCCCC[C@H](C)Oc2ccc(NC(=O)C3CCCCC3)cc2C1=O	109% (active)
C[C@H](CO)N1C[C@H](C)[C@@H](CN(C)Cc2ccc(-c3ccccc3)cc2)Oc2ccc(NC(=O)CCC(F)(F)F)cc2CC1=O	89.8%
C[C@@H]1CCCCO[C@@H](CN(C)Cc2ccccc2)[C@H](C)CN([C@H](C)CO)C(=O)c2cc(NC(=O)Nc3cccc4ccccc34)ccc2O1	110% (active)
COc1cccc(S(=O)(=O)N2CCCCN3[C@H](CO)[C@H](c4ccc(C#CC5CC5)cc4)[C@H]3C2)c1	102% (active)
C[C@@H]1CN([C@H](C)CO)S(=O)(=O)c2ccc(C#CC3CCCC3)cc2O[C@@H]1CN(C)C(=O)Cc1ccncc1	66.3%
N#C[C@H]1[C@@H](c2ccc(C3=CCCCC3)cc2)[C@@H](CO)N1C(=O)NC1CCCCC1	59.4%
Cc1ccccc1-c1ccc([C@@H]2[C@H](CO)N3CCCCN(S(=O)(=O)c4ccc(F)cc4)C[C@@H]23)cc1	62.4%

SMILES	inhibition
CC(C)CC#Cc1ccc2c(c1)O[C@H](CN(C)C(=O)C1CC1)[C@@H](C)CN([C@@H](C)CO)S2(=O)=O	58.8%
O=C(Nc1ccc2c(c1)[C@@H]1C[C@H](CC(=O)N3CCOCC3)O[C@@H](CO)[C@@H]1O2)c1ccc2c(c1)OCO2	6.38%
COCC#Cc1ccc([C@@H]2[C@H](CO)N3CCCCN(C(=O)CN(C)C)C[C@@H]23)cc1	29.5%
CCCC#Cc1ccc([C@H]2[C@H](CO)N3CCCCN(C(=O)c4ccc5c(c4)OCO5)C[C@@H]23)cc1	42.1%
C[C@H](CO)N1C[C@H](C)[C@H](CN(C)Cc2ccc(C(F)(F)F)cc2)Oc2ccc(NS(=O)(=O)c3ccc(Cl)cc3)cc2C1=O	74%
COc1ccc(S(=O)(=O)Nc2ccc3c(c2)C(=O)N([C@@H](C)CO)C[C@H](C)[C@H](CN(C)Cc2ccc(C(F)(F)F)cc2)O3)cc1	42.3%
COCC(=O)N1[C@H](CO)[C@@H](c2ccc(C#Cc3ccccc3F)cc2)[C@@H]1C#N	72.9%
C[C@@H]1CN([C@H](C)CO)C(=O)c2cc(NS(=O)(=O)c3cccs3)ccc2O[C@@H](C)CCCCO[C@H]1CN(C)Cc1ccc(C(F)(F)F)cc1	112% (active)
C[C@H]1CN([C@@H](C)CO)S(=O)(=O)c2ccc(C3=CCCCC3)cc2O[C@@H]1CN(C)Cc1ccccc1	109% (active)
CN(C)CC#Cc1ccc([C@H]2[C@H]3CN(S(=O)(=O)c4ccccc4F)CCCCN3[C@H]2CO)cc1	8.03%
CCCC#Cc1ccc2c(c1)O[C@@H](CN(C)C(=O)c1ccccc1F)[C@H](C)CN([C@H](C)CO)S2(=O)=O	19.4%
CNC[C@H]1OCCCC[C@@H](C)Oc2ccc(NS(C)(=O)=O)cc2C(=O)N([C@H](C)CO)C[C@H]1C	-9.33%
OC[C@@H]1[C@H](c2ccc(C#Cc3ccccc3)cc2)[C@@H]2CN(Cc3cncnc3)CCCCN12	90.4%
CNC[C@@H]1Oc2cc(C#CCC3CCCC3)ccc2S(=O)(=O)N([C@H](C)CO)C[C@H]1C	31.6%
COc1ccc(NC(=O)Nc2ccc3c(c2)C(=O)N([C@H](C)CO)C[C@@H](C)[C@H](CN(C)Cc2ccc(Cl)c(Cl)c2)OCCCC[C@@H](C)O3)cc1	114% (active)
COc1cccc(S(=O)(=O)N2CCCCN3[C@H](C2)[C@H](c2ccc(C#CC(C)C)cc2)[C@@H]3CO)c1	103% (active)
CCCC#Cc1ccc2c(c1)O[C@H](CN(C)C(=O)CC)[C@@H](C)CN([C@H](C)CO)S2(=O)=O	38.5%
CC(=O)N(C)C[C@@H]1[C@@H](c2ccc(-c3ccccc3F)cc2)[C@@H](CO)N1C(C)=O	26.5%
OC[C@@H]1Nc2ccc(-c3cccc(F)c3)cc2[C@H]2[C@@H]1CCN2Cc1ccncc1	55.6%
O=C(C[C@H]1CC[C@@H]2[C@H](COC[C@H](O)CN2Cc2ccc(Oc3ccccc3)cc2)O1)N1CCN(c2ccccc2)CC1	21.7%
C[C@@H]1CCCCO[C@H](CN(C)Cc2ccc(C(F)(F)F)cc2)[C@H](C)CN([C@H](C)CO)C(=O)c2cc(NC(=O)Nc3ccc(F)cc3)ccc2O1	117% (active)
C[C@H](O)C#Cc1ccc([C@H]2[C@H]3CN(S(=O)(=O)Cc4ccccc4)CCCCN3[C@H]2CO)cc1	11.7%
CN(C)C(=O)c1ccc(-c2ccc([C@@H]3[C@H](CO)N4CCCCN(S(C)(=O)=O)C[C@@H]34)cc2)cc1	17.3%
OC[C@@H]1[C@H](c2ccc(C#CC3(O)CCCC3)cc2)[C@H]2CN(Cc3cncnc3)CCCCN12	79.8%
CC(C)CC#Cc1ccc2c(c1)O[C@H](CN(C)Cc1ccncc1)[C@H](C)CN([C@H](C)CO)S2(=O)=O	89.4%
C/C=C/c1ccc([C@H]2[C@@H](CNC(C)C)N(c3nc(CC)cs3)[C@H]2CO)cc1	89.5%
C[C@H](CO)N1C[C@H](C)[C@@H](CN(C)Cc2ccc(C(F)(F)F)cc2)OCCCC[C@H](C)Oc2ccc(NC(=O)C3CCCCC3)cc2C1=O	106% (active)
